Experimental data reported in ChEMBL document CHEMBL1955763, “Antimicrobial activity of sulfonamides containing 5-chloro-2-hydroxybenzaldehyde and 5-chloro-2-hydroxybenzoic acid scaffold” (Eur J Med Chem, 2012).
Converted amounts (≈) assume the structure as drawn.

Assays:
Assay type in all cases: functional
[1] = test system: Trichosporon asahii; assay: Antifungal activity against Trichosporon asahii 1188 after 24 hrs by broth microdilution method; conditions: Trichosporon asahii, 1188, 24 h
How it was run: (§1)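 Microdilution broth per CLSI M27-A3 (yeasts) or M38-A2 (moulds) in RPMI 1640 with glutamine, buffered to pH 7.0 with 0.165 mol MOPS. Compounds were in DMSO. Final inoculum was 5 × 10³ ± 0.2 CFU/mL. Other conditions matched the antibacterial assay, with MIC as IC₉₀ read visually and at 540 nm. Determined twice, in duplicate.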

[2] = test system: Aspergillus fumigatus; assay: Antifungal activity against Aspergillus fumigatus 231 after 24 hrs by broth microdilution method; conditions: Aspergillus fumigatus, 231, 24 h; how it was run: as §1
[3] = test system: Lichtheimia corymbifera; assay: Antifungal activity against Absidia corymbifera 272 after 24 hrs by broth microdilution method; conditions: Lichtheimia corymbifera, 272, 24 h; how it was run: as §1
[4] = test system: Trichophyton mentagrophytes; assay: Antifungal activity against Trichophyton mentagrophytes 445 after 24 hrs by broth microdilution method; conditions: Trichophyton mentagrophytes, 445, 24 h
[5] = test system: Mycobacterium tuberculosis; assay: Antimycobacterial activity against Mycobacterium tuberculosis H37Rv 331/88 after 14 days; conditions: H37Rv 331/88, 336 h
[6] = test system: Mycobacterium tuberculosis; assay: Antimycobacterial activity against Mycobacterium tuberculosis H37Rv 331/88 after 21 days; conditions: H37Rv 331/88, 504 h
How it was run: (§2)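 Micromethod in Sula semisynthetic medium, with compounds added as DMSO solutions over a two-fold series from 1000 down to 1. Inoculum for M. avium 330/88 was a 10⁻⁵ dilution. Plates were incubated at 37 °C and MIC was read after 14 and 21 days.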

[7] = test system: Mycobacterium avium; assay: Antimycobacterial activity against isoniazid-, rifampicin-, ofloxacin-, ethambutol-resistant Mycobacterium avium 330/88 after 14 days; conditions: 330/88, 336 h; how it was run: as §2
[8] = test system: Mycobacterium avium; assay: Antimycobacterial activity against isoniazid-, rifampicin-, ofloxacin-, ethambutol-resistant Mycobacterium avium 330/88 after 21 days; conditions: 330/88, 504 h; how it was run: as §2
[9] = test system: Mycobacterium kansasii; assay: Antimycobacterial activity against Mycobacterium kansasii 235/80 after 7 days; conditions: 235/80, 168 h
How it was run: (§3)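 Micromethod MIC in Sula semisynthetic medium, with compounds added as DMSO solutions at […]. Incubation at 37 °C. Inocula: M. kansasii 235/80 at dilution 10⁻⁴, clinical isolate 6509/96 at 10⁻⁵.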

[10] = test system: Mycobacterium kansasii; assay: Antimycobacterial activity against Mycobacterium kansasii 235/80 after 14 days; conditions: 235/80, 336 h; how it was run: as §3
[11] = test system: Mycobacterium kansasii; assay: Antimycobacterial activity against Mycobacterium kansasii 235/80 after 21 days; conditions: 235/80, 504 h; how it was run: as §3
[12] = test system: Mycobacterium kansasii; assay: Antimycobacterial activity against Mycobacterium kansasii 6509/96 after 7 days; conditions: 6509/96, 168 h; how it was run: as §3
[13] = test system: Mycobacterium kansasii; assay: Antimycobacterial activity against Mycobacterium kansasii 6509/96 after 14 days; conditions: 6509/96, 336 h; how it was run: as §3
[14] = test system: Mycobacterium kansasii; assay: Antimycobacterial activity against Mycobacterium kansasii 6509/96 after 21 days; conditions: 6509/96, 504 h; how it was run: as §3
[15] = test system: Staphylococcus aureus; assay: Antibacterial activity against Staphylococcus aureus CCM 4516/08 after 24 hrs by broth microdilution method; conditions: CCM 4516/08, 24 h
How it was run: (§4)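 Microdilution broth method modified from M07-A07, in Mueller-Hinton broth at pH 7.4 (±0.2). Compounds were dissolved in DMSO. Inoculum was made in sterile water to 0.5 McFarland (1.5 × 10⁸ CFU/mL). MIC was taken as IC₉₀, meaning ≥90% growth reduction versus the drug-free control. Growth was read visually and by absorbance at 540 nm.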

[16] = test system: Staphylococcus aureus; assay: Antibacterial activity against Staphylococcus aureus CCM 4516/08 after 48 hrs by broth microdilution method; conditions: CCM 4516/08, 48 h
How it was run: (§5)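 Broth microdilution modified from standard M07-A07 in Mueller-Hinton broth at pH 7.4 (±0.2). Compounds were dissolved in DMSO. Inoculum in sterile water was adjusted to 0.5 McFarland (1.5 × 10⁸ CFU/mL). MIC was taken as IC₉₀, i.e. ≥90% growth reduction versus control, read visually and spectrophotometrically at 540 nm.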

[17] = test system: Staphylococcus aureus; assay: Antibacterial activity against methicillin-resistant Staphylococcus aureus H 5996/08 after 24 hrs by broth microdilution method; conditions: H 5996/08, 24 h; how it was run: as §4
[18] = test system: Staphylococcus aureus; assay: Antibacterial activity against methicillin-resistant Staphylococcus aureus H 5996/08 after 48 hrs by broth microdilution method; conditions: H 5996/08, 48 h; how it was run: as §4
[19] = test system: Staphylococcus epidermidis; assay: Antibacterial activity against methicillin-resistant Staphylococcus epidermidis H 6966/08 after 24 hrs by broth microdilution method; conditions: H 6966/08, 24 h; how it was run: as §4
[20] = test system: Staphylococcus epidermidis; assay: Antibacterial activity against methicillin-resistant Staphylococcus epidermidis H 6966/08 after 48 hrs by broth microdilution method; conditions: H 6966/08, 48 h; how it was run: as §4
[21] = test system: Candida albicans; assay: Antifungal activity against Candida albicans ATCC 44857 after 24 hrs by broth microdilution method; conditions: ATCC 44857, 24 h; how it was run: as §1
[22] = test system: Candida tropicalis; assay: Antifungal activity against Candida tropicalis 156 after 24 hrs by broth microdilution method; conditions: Candida tropicalis, 156, 24 h; how it was run: as §1
[23] = test system: Nakaseomyces glabratus; assay: Antifungal activity against Candida glabrata 20/I after 24 hrs by broth microdilution method; how it was run: as §1
[24] = test system: Pichia kudriavzevii; assay: Antifungal activity against Candida krusei E58 after 24 hrs by broth microdilution method; conditions: E58, 24 h; how it was run: as §1
[25] = test system: Escherichia coli; assay: Antibacterial activity against Escherichia coli CCM 4517 after 24 hrs by broth microdilution method; conditions: CCM 4517, 24 h; how it was run: as §5

Structure (SMILES) | MIC [1] | MIC [2] | MIC [3] | MIC [4] | MIC [5] | MIC [6] | MIC [7] | MIC [8] | MIC [9] | MIC [10] | MIC [11] | MIC [12] | MIC [13] | MIC [14] | MIC [15] | MIC [16] | MIC [17] | MIC [18] | MIC [19] | MIC [20] | other results
Cc1cc(NS(=O)(=O)c2ccc(NC(=O)c3cccc(Cl)c3)cc2)no1 | 500 µM (≈ 196 µg/mL) | 500 µM (≈ 196 µg/mL) | 500 µM (≈ 196 µg/mL) | 500 µM (≈ 196 µg/mL) | 500 µM (≈ 196 µg/mL) | 500 µM (≈ 196 µg/mL) | 500 µM (≈ 196 µg/mL) | 500 µM (≈ 196 µg/mL) | 2 µM (≈ 0.784 µg/mL) | 8 µM (≈ 3.13 µg/mL) | 8 µM (≈ 3.13 µg/mL) | 8 µM (≈ 3.13 µg/mL) | 8 µM (≈ 3.13 µg/mL) | 8 µM (≈ 3.13 µg/mL) | > 500 µM | > 500 µM | > 500 µM | > 500 µM | > 500 µM | > 500 µM | MIC [21]: 500 µM (≈ 196 µg/mL); MIC [22]: 500 µM (≈ 196 µg/mL); MIC [23]: 500 µM (≈ 196 µg/mL); MIC [24]: 500 µM (≈ 196 µg/mL)
Cc1cc(C)nc(NS(=O)(=O)c2ccc(N)cc2)n1 [SULFAMETHAZINE] |  |  |  |  | 62.5 µM (≈ 17.4 µg/mL) | 125 µM (≈ 34.8 µg/mL) | 32 µM (≈ 8.91 µg/mL) | 62.5 µM (≈ 17.4 µg/mL) | 16 µM (≈ 4.45 µg/mL) | 32 µM (≈ 8.91 µg/mL) | 125 µM (≈ 34.8 µg/mL) | 16 µM (≈ 4.45 µg/mL) | 16 µM (≈ 4.45 µg/mL) | 32 µM (≈ 8.91 µg/mL) | 500 µM (≈ 139 µg/mL) | > 500 µM | 500 µM (≈ 139 µg/mL) | > 500 µM | > 500 µM | > 500 µM | 
O=C(Nc1ccc(S(=O)(=O)Nc2nccs2)cc1)c1cc(Cl)ccc1O | > 125 µM | > 125 µM | > 125 µM | > 125 µM | 250 µM (≈ 102 µg/mL) | 250 µM (≈ 102 µg/mL) | 250 µM (≈ 102 µg/mL) | 250 µM (≈ 102 µg/mL) | 8 µM (≈ 3.28 µg/mL) | 16 µM (≈ 6.56 µg/mL) | 16 µM (≈ 6.56 µg/mL) | 8 µM (≈ 3.28 µg/mL) | 8 µM (≈ 3.28 µg/mL) | 8 µM (≈ 3.28 µg/mL) | > 125 µM | > 125 µM | > 125 µM | > 125 µM | > 125 µM | > 125 µM | MIC [21]: > 125 µM; MIC [22]: > 125 µM; MIC [23]: > 125 µM; MIC [24]: > 125 µM
Cc1cc(C)nc(NS(=O)(=O)c2ccc(/N=C/c3cc(Cl)ccc3O)cc2)n1 | > 125 µM | > 125 µM | > 125 µM | > 125 µM | 250 µM (≈ 104 µg/mL) | 500 µM (≈ 208 µg/mL) | 62.5 µM (≈ 26.1 µg/mL) | 125 µM (≈ 52.1 µg/mL) | 62.5 µM (≈ 26.1 µg/mL) | 125 µM (≈ 52.1 µg/mL) | 250 µM (≈ 104 µg/mL) | 125 µM (≈ 52.1 µg/mL) | 125 µM (≈ 52.1 µg/mL) | 250 µM (≈ 104 µg/mL) | 250 µM (≈ 104 µg/mL) | 500 µM (≈ 208 µg/mL) | 125 µM (≈ 52.1 µg/mL) | 250 µM (≈ 104 µg/mL) | > 500 µM | > 500 µM | MIC [25]: 500 µM (≈ 208 µg/mL); MIC [21]: > 125 µM; MIC [22]: > 125 µM; MIC [23]: > 125 µM; MIC [24]: > 125 µM
O=C(Nc1ccc(S(=O)(=O)Nc2ncccn2)cc1)c1cc(Cl)ccc1O |  |  |  |  | 125 µM (≈ 50.6 µg/mL) | 250 µM (≈ 101 µg/mL) | 62.5 µM (≈ 25.3 µg/mL) | 62.5 µM (≈ 25.3 µg/mL) | 4 µM (≈ 1.62 µg/mL) | 8 µM (≈ 3.24 µg/mL) | 16 µM (≈ 6.48 µg/mL) | 4 µM (≈ 1.62 µg/mL) | 8 µM (≈ 3.24 µg/mL) | 8 µM (≈ 3.24 µg/mL) | 125 µM (≈ 50.6 µg/mL) | 125 µM (≈ 50.6 µg/mL) | 31.2 µM (≈ 12.7 µg/mL) | 31.2 µM (≈ 12.7 µg/mL) | > 500 µM | > 500 µM | 
Nc1ccc(S(=O)(=O)Nc2ncccn2)cc1 [SULFADIAZINE] |  |  |  |  | 32 µM (≈ 8.01 µg/mL) | 62.5 µM (≈ 15.6 µg/mL) | 62.5 µM (≈ 15.6 µg/mL) | 62.5 µM (≈ 15.6 µg/mL) | 16 µM (≈ 4 µg/mL) | 16 µM (≈ 4 µg/mL) | 32 µM (≈ 8.01 µg/mL) | 8 µM (≈ 2 µg/mL) | 8 µM (≈ 2 µg/mL) | 8 µM (≈ 2 µg/mL) | 500 µM (≈ 125 µg/mL) | > 500 µM | 500 µM (≈ 125 µg/mL) | > 500 µM | > 500 µM | > 500 µM | 
NNC(=O)c1ccncc1 [ISONIAZID] |  |  |  |  | 0.5 µM (≈ 0.0686 µg/mL) | 1 µM (≈ 0.137 µg/mL) | > 250 µM | > 250 µM | > 250 µM | > 250 µM | > 250 µM | 4 µM (≈ 0.549 µg/mL) | 4 µM (≈ 0.549 µg/mL) | 8 µM (≈ 1.1 µg/mL) |  |  |  |  |  |  | 
Cc1cc(NS(=O)(=O)c2ccc(/N=C/c3cccc(Cl)c3)cc2)no1 | 500 µM (≈ 188 µg/mL) | 500 µM (≈ 188 µg/mL) | 500 µM (≈ 188 µg/mL) | 500 µM (≈ 188 µg/mL) | 62.5 µM (≈ 23.5 µg/mL) | 125 µM (≈ 47 µg/mL) | 32 µM (≈ 12 µg/mL) | 62.5 µM (≈ 23.5 µg/mL) | 4 µM (≈ 1.5 µg/mL) | 8 µM (≈ 3.01 µg/mL) | 8 µM (≈ 3.01 µg/mL) | 4 µM (≈ 1.5 µg/mL) | 4 µM (≈ 1.5 µg/mL) | 4 µM (≈ 1.5 µg/mL) | 31.2 µM (≈ 11.7 µg/mL) | 62.5 µM (≈ 23.5 µg/mL) | 31.2 µM (≈ 11.7 µg/mL) | 62.5 µM (≈ 23.5 µg/mL) | > 500 µM | > 500 µM | MIC [21]: 500 µM (≈ 188 µg/mL); MIC [22]: 500 µM (≈ 188 µg/mL); MIC [23]: 500 µM (≈ 188 µg/mL); MIC [24]: 500 µM (≈ 188 µg/mL)
